Source: PubChem BioAssay (several laboratories)
The list is not random: actives were taken first. Their share in the collection is about 3%.
NPR2 activator – human GC-B receptor activators, primary screen, HEK293 GC-B cells, cGMP TR-FRET, EC30 CNP. 0% at EC30 CNP, 100% saturating CNP. activation, % at 10 µM. 370,000 tested, 0.11% active;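 active means activation at 10 µM reaching about 35% in either raw or pattern-adjusted values, limit read from the data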
NR3A LBD binder – binders of NR3A ligand-binding domain, primary screen, biophysical, differential scanning fluorimetry, uHTS | 340,000 tested, 2.5% active | Tm shift relative to glycine control, % at 25 µM | NR3A LBD differential scanning fluorimetry, Tm shift; 0% = protein alone, 100% = glycine-bound protein;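 active means melting temperature shift of at least 10% of the positive control shift, at one fixed dose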
GASC-1 inh – inhibitors of GASC-1 histone demethylase, primary screen, biochemical, fluorescence, DELFIA europium; GST-JMJD2C(1-420) H3K9me3 demethylation; Lysine-specific demethylase 4C (Homo sapiens), Q9H3R0; inhibition, % at 2.35 µM; 330,000 tested, 0.069% active;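 active means more than half of a compound's replicate wells show inhibition beyond 50%, single wells judged on their own value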;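 further: signal counts dimethyl H3K9 product captured on neutravidin plate; 0% = median of DMSO wells and 100% = 0.3 times that DMSO median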
Target sequence (Q9H3R0 1-420 limits assumed): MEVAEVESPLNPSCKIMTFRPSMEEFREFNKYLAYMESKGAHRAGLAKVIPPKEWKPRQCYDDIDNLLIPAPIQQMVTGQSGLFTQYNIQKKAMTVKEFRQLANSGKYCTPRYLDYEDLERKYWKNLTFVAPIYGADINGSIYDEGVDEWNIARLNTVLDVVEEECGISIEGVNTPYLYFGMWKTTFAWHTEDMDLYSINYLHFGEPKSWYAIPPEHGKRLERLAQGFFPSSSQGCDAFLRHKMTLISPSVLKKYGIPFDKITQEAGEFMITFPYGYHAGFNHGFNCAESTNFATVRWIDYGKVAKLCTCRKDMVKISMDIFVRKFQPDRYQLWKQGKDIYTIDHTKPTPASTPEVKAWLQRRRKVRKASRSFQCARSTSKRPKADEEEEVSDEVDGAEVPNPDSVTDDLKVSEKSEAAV
aDG glyco up – activators of alpha-DG glycosylation, primary screen, uHTS, Pro5-aDG cells, AlphaScreen; alpha-DG glycosylation AlphaScreen (IIH6); 0% Pro5, 100% B10-LARGE cell signal; activation, % at 10 µM; 360,000 tested, 0.22% active; AID 624168, 2012;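 active means activation of at least 8% versus controls, or a plate z-score of at least 8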;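 further: Pro5 are CHO cells carrying HIG-tagged alpha-DG that lacks glycosylation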
Hep lipid drop – inhibitors of hepatocyte lipid droplet formation, primary screen, imaging, high-throughput imaging, BODIPY stain. AID 1656, 2009. inhibition, % at 6.5 µM. AML12 mouse hepatocytes, oleate lipid droplets. 240,000 tested, 0.4% active;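 active means lipid droplet intensity inhibited by at least 50%, with more than 500 cells counted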
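Test system: AML12 mouse liver cells; schedule: overnight exposure; technique: high-content imaging of BODIPY-stained droplets and DAPI nuclei; read-out: % inhibition of corrected integrated BODIPY droplet signal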
GC-A act – GC-A stimulated cGMP production enhancers – HEK293 GC-A cells, cGMP TR-FRET, EC30 ANP, primary screen | Atrial natriuretic peptide receptor 1 (Homo sapiens), P16066 | 0% at EC30 ANP, 100% saturating ANP | activation, % at 10 µM | 370,000 tested, 0.14% active; in the data active means activation above about 40%
Numbers without * were called inactive; / = no result shown.

SMILES	NPR2 activator	NR3A LBD binder	GASC-1 inh	aDG glyco up	Hep lipid drop	GC-A act
CCOC(=O)[C@]12CCCC3=C1N(CCC3)C(=O)[C@@H](CC(=O)N1CCC(c3ccccc3)CC1)C2	6	/	/	/	/	0
COc1ccc(Cl)cc1NC(=O)NN1CCN(C)CC1	2	2	2	0	-1	-2
COc1ccc2oc(C(=O)NNC(=O)c3ccc(F)cc3)c(C)c2c1	3	2	-12	0	/	-1
COc1cc(C2C(C#N)=C(N)Oc3cc(N(C)C)ccc32)cc2c1OCO2 (stereo not drawn)	-7	-9	-7	0	/	-15
C/C(=N\N=C(/N)SC1CC(=O)N(c2ccccc2)C1=O)c1cccs1 (stereo not drawn)	-9	-2	5	0	/	-7
CCCCCCC1CC(=O)NC(=O)N1 (stereo not drawn)	-1	14*	6	0	0	7
CCOc1ccc(-c2c(C(=O)N/N=C/c3cccc(Br)c3)nnn2-c2nonc2N)cc1	9	17*	1	0	-6	7
O=C1C=C(N2CCOCC2)c2ccccc2C1=O	2	3	13	2	-9	-6
O=C(/C=C/c1ccccc1)Nc1ccc2c(c1)C(=O)NC2=O	-4	14*	40	1	11	1
COCCCNC(=O)C1CCN(C(=O)c2cc3sccc3n2Cc2ccc(F)cc2)CC1	1	-2	-3	0	6	-6
COc1ccc(-c2cn[nH]c2-c2ccc(OCc3ccccc3)cc2O)cc1	1	12*	-10	0	10	4
COc1cc(/C=C2\SC(=N)N(c3ccc(F)cc3)C2=O)ccc1O	1	27*	-10	0	-10	-1
CCCc1nc(SCC(=O)N2CCc3ccccc3C2)c2ccccc2n1	-7	13*	-4	1	/	-1
COc1ccc(/C=N/NC(=O)c2cc3c(ccc4ccccc43)o2)cc1OC	0	20*	11	0	4	19
COc1ccc(C(=O)Nc2ccc(Cc3ccncc3)cc2)cc1Br	-1	-11	3	0	3	4
O=C(OCc1ccccc1)/C(=C/c1ccccc1Cl)NC(=O)c1ccco1	2	15*	-3	0	-13	-1
O=C(Nc1ccc(-c2csc(Nc3cccc(C(F)(F)F)c3)n2)cc1)c1cc([N+](=O)[O-])cc(C(F)(F)F)c1	-2	21*	0	0	7	-3
CCOC(=O)c1sc2nc(-c3cccnc3)ccc2c1N	1	20*	8	0	15	11
O=C(Nc1ccc(F)cc1)Oc1ccc[nH]c1=O	0	12*	-15	0	2	11
CC(=O)NC(Cc1ccc2c(c1)OCO2)C(=O)N1CCCN(C(C)=O)CC1 (stereo not drawn)	-5	/	/	/	/	1
O=C(COc1ccc(Cl)cc1Cl)Nc1ccccc1NS(=O)(=O)c1cccs1	-2	5	0	0	13	1
COc1ccc(CCN2C(=O)CC(N3CCOCC3)C2=O)cc1 (stereo not drawn)	2	4	1	0	11	7
Nc1ccc2c(c1)C(=O)c1cc(Cl)c(Cl)cc1-2	-5	41*	/	0	/	8
CCCc1c(C(=O)N/N=C/c2ccc(OCc3ccccc3)cc2)nnn1-c1nonc1N	5	/	/	0	/	1
